Data published in ChEMBL document CHEMBL3352217, “Expanding the results of a high throughput screen against an isochorismate-pyruvate lyase to enzymes of a similar scaffold or mechanism” (Bioorg Med Chem, 2014).

How the values were obtained:
[1] = Inhibition of Pseudomonas aeruginosa PAO1 PchB
Escherichia coli = assay: Ratio of I50 to Km for Escherichia coli Chorismate mutase
How it was run: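 N-His-tagged E. coli chorismate mutase domain (PheA), 500 nM. Chorismate at its Km (600 µM), inhibitor 0–500 µM, all post-mixing. Initial rates from A310 decrease over 30 s, in triplicate. I50 is the concentration giving 50% inhibition at substrate = Km, divided by Km.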

[2] = Inhibition of Pseudomonas aeruginosa PAO1 PchB expressed in Escherichia coli BL21(DE3) using isochorismate as substrate assessed as pyruvate production after 10 mins by microplate reader analysis
How it was run: (§1)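 Pyruvate output at 25 °C, with PchB at 50 nM in 50 mM potassium phosphate pH 8 started with isochorismate, or Irp9 at 200 nM started with chorismate. Substrate was above the 10 µM Km and inhibitor was varied. Samples taken at 2-min points were quenched in 0.25 g/L DNPH in 1 M HCl and held 10 min at 37 °C. NaOH was added and A515 read, converted to pyruvate by standard curve. Runs were in triplicate, giving IC50.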

[3] = biological target: T1, Bifunctional chorismate mutase/prephenate dehydratase (Escherichia coli (strain K12), UniProt P0A9J8); assay: Inhibition of Escherichia coli K-12 EcCM expressed in Escherichia coli BL21 Star (DE3) pLysS using chorismate as substrate assessed as disappearance of chorismate by stopped-flow analysis
T1 sequence (P0A9J8 whole entry): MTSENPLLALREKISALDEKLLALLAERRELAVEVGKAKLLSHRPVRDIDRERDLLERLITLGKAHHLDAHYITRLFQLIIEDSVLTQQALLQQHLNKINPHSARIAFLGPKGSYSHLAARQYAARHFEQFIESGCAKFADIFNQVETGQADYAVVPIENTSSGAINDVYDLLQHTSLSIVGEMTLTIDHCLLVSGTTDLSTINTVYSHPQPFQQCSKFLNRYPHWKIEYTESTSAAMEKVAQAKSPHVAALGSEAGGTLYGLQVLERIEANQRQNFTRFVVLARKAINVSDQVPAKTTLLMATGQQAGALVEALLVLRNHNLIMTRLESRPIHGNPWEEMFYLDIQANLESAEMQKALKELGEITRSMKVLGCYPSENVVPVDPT
How it was run: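 His-tagged EcCM domain was Ni-affinity and size-exclusion purified. Post-mixing concentrations were 500 nM enzyme, chorismate at Km (600 µM) and inhibitor 0–500 µM. Rate was the A310 decrease over 30 s, in triplicate, giving IC50.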

[4] = Inhibition of Pseudomonas aeruginosa PAO1 PchB expressed in Escherichia coli BL21(DE3) using isochorismate as substrate assessed as salicylate production by fluorescence spectrometry
How it was run: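 Untagged PchB at 50 nM in 50 mM potassium phosphate pH 8. […] Initial velocities at 25 °C were taken from salicylate fluorescence (ex 310/em 430 nm) over 120 s of the linear phase. IC50 came from dose-response percent inhibition.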

[5] = biological target: T2, Salicylate synthetase, Irp9 (Yersinia enterocolitica, UniProt Q9X9I8); assay: Inhibition of Yersinia enterocolitica Irp9 using chorismate as substrate assessed as pyruvate production after 10 mins by microplate reader analysis; how it was run: as §1
T2 sequence (Q9X9I8 whole entry): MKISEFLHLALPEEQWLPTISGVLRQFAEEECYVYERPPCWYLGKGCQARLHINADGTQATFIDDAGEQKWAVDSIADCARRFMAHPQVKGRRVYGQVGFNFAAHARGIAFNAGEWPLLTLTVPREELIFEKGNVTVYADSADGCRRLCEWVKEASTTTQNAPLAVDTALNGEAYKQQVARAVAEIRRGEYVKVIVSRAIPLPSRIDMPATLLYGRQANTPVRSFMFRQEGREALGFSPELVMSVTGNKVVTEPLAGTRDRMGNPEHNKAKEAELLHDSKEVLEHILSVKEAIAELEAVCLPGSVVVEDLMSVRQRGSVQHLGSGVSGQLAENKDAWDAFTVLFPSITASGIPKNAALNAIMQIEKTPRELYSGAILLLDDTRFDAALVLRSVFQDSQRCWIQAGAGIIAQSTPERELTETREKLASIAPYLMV

[6] = biological target: T2, Salicylate synthetase, Irp9; assay: Inhibition of Yersinia enterocolitica Irp9 using chorismate as substrate assessed as salicylate production by fluorescence spectrometry
How it was run: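 Irp9 at 100 nM in 50 mM Tris-HCl pH 7.5, 10 mM MgCl2, 10% glycerol. Reaction was started with chorismate, with inhibitor concentration varied. Initial velocities at 25 °C were taken from salicylate fluorescence (ex 310/em 430 nm) over 120 s of the linear phase. IC50 came from the dose-response.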

[7] = biological target: T2, Salicylate synthetase, Irp9; assay: Competitive inhibition of Yersinia enterocolitica Irp9 using chorismate as substrate
How it was run: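 Stopped-flow kinetics at 25 °C in 50 mM Tris pH 7.5, 10 mM MgCl2, 10% glycerol. Final Irp9 was 100 nM, chorismate 0–40 µM and inhibitor 0–10 µM. Enzyme plus inhibitor was mixed with chorismate. Initial velocities came from the rise in salicylate fluorescence (ex 310 nm, 360 nm cutoff filter) over 30 s. Ki and inhibition mode were derived from these rates.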

Pseudomonas aeruginosa [8] = assay: Antimicrobial activity against Pseudomonas aeruginosa PAO1 PchE deletion mutant after 24 hrs by microplate reader analysis in presence of 5 uM FeCl3; format: functional, organism-based; settings: PAO1, 24 h
How it was run: (§2)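 Overnight LB cultures were diluted to OD600 0.5 in PMH-D medium. Cells were added to PMH-D containing FeCl3, either 5 µM (iron-limited) or 200 µM (iron-rich), with inhibitor at 0–5 mM (DMSO vehicle). Plates were shaken at 37 °C for 24 h. Cells were then pelleted, the medium was removed, and cells were resuspended in LB. A600 was read. Growth was normalized to no-inhibitor cultures to give EC50.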

Pseudomonas aeruginosa [9] = assay: Antimicrobial activity against Pseudomonas aeruginosa PAO1 PvdA deletion mutant after 24 hrs by microplate reader analysis in presence of 200 uM FeCl3; format: functional, organism-based; how it was run: as §2
Pseudomonas aeruginosa [10] = assay: Antimicrobial activity against wild-type Pseudomonas aeruginosa PAO1 after 24 hrs by microplate reader analysis in presence of 200 uM FeCl3; format: functional, organism-based; how it was run: as §2
Pseudomonas aeruginosa [11] = assay: Antimicrobial activity against Pseudomonas aeruginosa PAO1 PvdA deletion mutant after 24 hrs by microplate reader analysis in presence of 5 uM FeCl3; format: functional, organism-based; settings: PAO1, 24 h; how it was run: as §2
[12] = Competitive inhibition of Pseudomonas aeruginosa PAO1 PchB expressed in Escherichia coli BL21(DE3) using isochorismate as substrate
How it was run: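 Untagged PchB at 50 nM final, in 50 mM potassium phosphate pH 8 (plus 1 mM TCEP for stopped-flow runs), at 25 °C. Isochorismate was varied up to 75 µM and inhibitor up to 1.5 µM. Salicylate formation was followed by fluorescence (excitation 310 nm; emission 430 nm or 360 nm cutoff) as linear initial velocities, over 120 s on a cuvette fluorimeter or 30 s by stopped-flow.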

[13] = biological target: T1, Bifunctional chorismate mutase/prephenate dehydratase; assay: Competitive inhibition of Escherichia coli K-12 EcCM expressed in Escherichia coli BL21 Star (DE3) pLysS using chorismate as substrate
How it was run: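 N-terminally His-tagged chorismate mutase domain of pheA, purified by Ni-chelate and size-exclusion chromatography. Enzyme with inhibitor mixed 1:1 with chorismate. Final concentrations: enzyme 500 nM, chorismate 0–2 mM, inhibitor 0–50 µM. Initial rates read as the 30 s decrease in absorbance at 310 nm, giving Ki and inhibition mode.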

Pseudomonas aeruginosa [14] = assay: Antimicrobial activity against Pseudomonas aeruginosa PAO1 PchE deletion mutant after 24 hrs by microplate reader analysis in presence of 200 uM FeCl3; format: functional, organism-based; how it was run: as §2
Yersinia enterocolitica = assay: Antimicrobial activity against Yersinia enterocolitica ATCC 9610 after 24 hrs by microplate reader analysis in presence of 5 uM FeCl3; format: functional, organism-based; settings: ATCC 9610, 24 h; how it was run: as §2
Pseudomonas aeruginosa [15] = assay: Antimicrobial activity against wild-type Pseudomonas aeruginosa PAO1 after 24 hrs by microplate reader analysis in presence of 5 uM FeCl3; format: functional, organism-based; settings: PAO1, 24 h; how it was run: as §2

## O=C(O)C1CC2(C(=O)O)C=CC(O)C(C2)O1 (configuration not stated)
[1]
  Ki: 2 µM
Escherichia coli
  Ratio: 0.008

## O=C1S/C(=C/c2cc([N+](=O)[O-])cc([N+](=O)[O-])c2O)C(=O)N1c1ccccc1
[2]
  IC50: 1.4 µM
[3]
  IC50: 85 µM
[4]
  IC50: 1.4 µM
[5]
  IC50: Not Active

## O=C(O)c1cc(S(=O)(=O)Nc2ccccc2C(=O)O)ccc1Br
[2]
  IC50: 0.094 µM
[3]
  IC50: 200 µM
[4]
  IC50: 0.24 µM
[5]
  IC50: Not Active
[6]
  IC50: Not Active

## O=c1oc2cc(Br)c(O)c(Br)c2s1
[2]
  IC50: 10 µM
[3]
  IC50: 120 µM
[4]
  IC50: 10 µM

## O=C(O)c1cccc(S(=O)(=O)Nc2ccccc2C(=O)O)c1
[2]
  IC50: 0.22 µM
[3]
  IC50: 170 µM
[4]
  IC50: 0.25 µM
[5]
  IC50: Not Active
[6]
  IC50: Not Active

## COC(=O)Oc1c([N+](=O)[O-])cc2oc(=O)sc2c1[N+](=O)[O-]
[2]
  IC50: 0.53 µM
[7]
  Ki: 0.8 µM
Pseudomonas aeruginosa [8]
  EC50: > 5000 µM
Pseudomonas aeruginosa [9]
  EC50: Not Active
Pseudomonas aeruginosa [10]
  EC50: Not Active
Pseudomonas aeruginosa [11]
  EC50: > 5000 µM
[3]
  IC50: 32 µM
[4]
  IC50: 0.87 µM
[12]
  Ki: 0.35 µM
[13]
  Ki: 40 µM
Pseudomonas aeruginosa [14]
  EC50: Not Active
Yersinia enterocolitica
  EC50: 2300 µM
Pseudomonas aeruginosa [15]
  EC50: > 5000 µM

## COC(=O)Oc1c(Cl)cc2oc(=O)sc2c1[N+](=O)[O-]
[2]
  IC50: 1.8 µM
[3]
  IC50: 45 µM
[4]
  IC50: 3.3 µM
[5]
  IC50: Not Active

## O=P(O)(O)C12CC3CC(CC(C3)C1)C2
[1]
  Ki: > 5000 µM
